From ChEMBL document CHEMBL1155222, “Synthesis and anticancer activity of N-bis(trifluoromethyl)alkyl-N'-thiazolyl and N-bis(trifluoromethyl)alkyl-N'-benzothiazolyl ureas” (2009)

Experiments:
Assay type in all cases: functional
CCRF-CEM = assay: Anticancer activity against human CCRF-CEM cells after 48 hrs by sulforhodamine B assay
Summary of the method: (§1)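 NCI 60-cell-line screen. Cells grown in RPMI 1640 with 5% FBS and 2 mM L-glutamine, plated at 5000–40,000 cells/well, and preincubated 24 h at 37 °C under 5% CO2. Compounds were taken from DMSO stocks and tested at five final concentrations, 10^-4 to 10^-8 M, for 48 h. Cells were TCA-fixed, stained with 0.4% SRB, and read at 515 nm. GI50, TGI and LC50 were derived as log molar values.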

HL-60(TB) = assay: Anticancer activity against human HL-60(TB) cells after 48 hrs by sulforhodamine B assay; conditions: HL-60, 48 h
Summary of the method: (§2)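 NCI 60-cell-line screen. Cells were grown in RPMI 1640 with 5% FBS and 2 mM L-glutamine, seeded at 5000–40,000 cells/well and preincubated 24 h at 37 °C, 5% CO2. Compounds in DMSO were diluted in medium with gentamicin and tested at five concentrations (10^-4 to 10^-8 M) for 48 h. Cells were then fixed with TCA, stained with SRB and read at 515 nm.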

HOP-92 = assay: Anticancer activity against human HOP92 cells after 48 hrs by sulforhodamine B assay; conditions: HOP-92, 48 h; summary of the method: as §1
NCI-H322M = assay: Anticancer activity against human NCI-H322M cells after 48 hrs by sulforhodamine B assay; summary of the method: as §1
NCI-H23 = assay: Anticancer activity against human NCI-H23 cells after 48 hrs by sulforhodamine B assay; conditions: NCI-H23, 48 h; summary of the method: as §2
HCC 2998 = assay: Anticancer activity against human HCC2998 cells after 48 hrs by sulforhodamine B assay; conditions: HCC 2998, 48 h; summary of the method: as §1
SF-295 = assay: Anticancer activity against human SF295 cells after 48 hrs by sulforhodamine B assay; conditions: SF-295, 48 h; summary of the method: as §1
SNB-19 = assay: Anticancer activity against human SNB19 cells after 48 hrs by sulforhodamine B assay; conditions: SNB-19, 48 h
Summary of the method: (§3)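 NCI 60-cell-line panel; cells grown in RPMI 1640 with 5% FBS and 2 mM L-glutamine, plated at 5000–40,000 cells/well and preincubated 24 h at 37 °C, 5% CO2. Compounds came from DMSO stocks diluted in medium with gentamicin and were tested at five final concentrations, 10^-4 to 10^-8 M, for 48 h. Cells were fixed with TCA, stained with SRB and read at 515 nm. GI50, TGI and LC50 were derived as log molar values.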

LOX IMVI = assay: Anticancer activity against human LOXIMVI cells after 48 hrs by sulforhodamine B assay; summary of the method: as §1
SK-MEL-2 = assay: Anticancer activity against human SK-MEL-2 cells after 48 hrs by sulforhodamine B assay; conditions: SK-MEL-2, 48 h; summary of the method: as §1
SK-OV-3 = assay: Anticancer activity against human SKOV3 cells after 48 hrs by sulforhodamine B assay; conditions: SK-OV-3, 48 h; summary of the method: as §1
786-0 = assay: Anticancer activity against human 786-0 cells after 48 hrs by sulforhodamine B assay; conditions: 786-0, 48 h; summary of the method: as §1
ACHN = assay: Anticancer activity against human ACHN cells after 48 hrs by sulforhodamine B assay; summary of the method: as §1
TK-10 = assay: Anticancer activity against human TK10 cells after 48 hrs by sulforhodamine B assay; conditions: TK-10, 48 h; summary of the method: as §3
BT-549 = assay: Anticancer activity against human BT549 cells after 48 hrs by sulforhodamine B assay; conditions: BT-549, 48 h; summary of the method: as §1
NCI-H460 = assay: Anticancer activity against human NCI-H460 cells assessed as cell growth at 100 uM after 48 hrs by Alamar blue assay relative to control; conditions: NCI-H460, 48 h, read-out: Activity
Summary of the method: (§4)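 NCI one-dose pre-test on MCF7, NCI-H460 and SF-268. Cells were inoculated and preincubated, then exposed to a single 10^-4 M concentration for 48 h. End-point was alamar blue. Results are percent growth versus untreated control cells, with negative values indicating cell kill.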

MCF7 = assay: Anticancer activity against human MCF7 cells assessed as cell growth at 100 uM after 48 hrs by Alamar blue assay relative to control; conditions: MCF7, 48 h, read-out: Activity; summary of the method: as §4
SF-268 = assay: Anticancer activity against human SF268 cells assessed as cell growth at 100 uM after 48 hrs by Alamar blue assay relative to control; conditions: SF-268, 48 h, read-out: Activity; summary of the method: as §4
[1] = Anticancer activity against human RPMI8266 cells after 48 hrs by sulforhodamine B assay; summary of the method: as §1

**Q.** For `O=c1[nH]cc(F)c(=O)[nH]1` [FLUOROURACIL], which GI50 (CCRF-CEM) is on record?
**A.** 9.77 µM

**Q.** What about the GI50 (HL-60(TB)) of the same compound?
**A.** 2.29 µM

**Q.** What about the GI50 (HOP-92) of the same compound?
**A.** 77.6 µM

**Q.** And the GI50 (NCI-H322M)?
**A.** 0.178 µM

**Q.** What about the GI50 (NCI-H23) of the same compound?
**A.** 0.331 µM

**Q.** And the GI50 (HCC 2998)?
**A.** 0.0525 µM

**Q.** And the GI50 (SF-295)?
**A.** 0.229 µM

**Q.** What about the GI50 (SNB-19) of the same compound?
**A.** 3.8 µM

**Q.** What about the GI50 (LOX IMVI) of the same compound?
**A.** 0.245 µM

**Q.** And the GI50 (SK-MEL-2)?
**A.** 56.2 µM

**Q.** What about the GI50 (SK-OV-3) of the same compound?
**A.** 21.9 µM

**Q.** What about the GI50 (786-0) of the same compound?
**A.** 0.724 µM

**Q.** And the GI50 (ACHN)?
**A.** 0.295 µM

**Q.** And the GI50 (TK-10)?
**A.** 1.12 µM

**Q.** And the GI50 (BT-549)?
**A.** 10.7 µM

**Q.** Which results are given for `O=C(Nc1nc2ccccc2s1)NC(C(F)(F)F)C(F)(F)F`?
**A.** growth at 100 µM (NCI-H460): -74%; growth at 100 µM (MCF7): -10%; growth at 100 µM (SF-268): -39%; GI50 (CCRF-CEM): 33.1 µM; GI50 (HL-60(TB)): 26.3 µM; GI50 [1]: 33.9 µM; GI50 (HOP-92): 33.9 µM; GI50 (NCI-H322M): 18.2 µM; GI50 (HCC 2998): 20 µM; GI50 (SF-295): 23.4 µM; GI50 (SNB-19): 35.5 µM; GI50 (LOX IMVI): 22.9 µM; GI50 (SK-MEL-2): 22.9 µM; GI50 (SK-OV-3): 30.9 µM; GI50 (786-0): 28.8 µM; GI50 (ACHN): 28.2 µM; GI50 (TK-10): 31.6 µM; GI50 (BT-549): 28.2 µM

**Q.** Which results are given for `CNC(=O)Nc1ccccc1`?
**A.** GI50 (CCRF-CEM): 100 µM; GI50 (HL-60(TB)): 100 µM; GI50 [1]: 100 µM; GI50 (HOP-92): 100 µM; GI50 (NCI-H322M): 100 µM; GI50 (NCI-H23): 100 µM; GI50 (HCC 2998): 100 µM; GI50 (SF-295): 100 µM; GI50 (SNB-19): 100 µM; GI50 (LOX IMVI): 100 µM; GI50 (SK-MEL-2): 100 µM; GI50 (SK-OV-3): 100 µM; GI50 (786-0): 100 µM; GI50 (ACHN): 100 µM; GI50 (TK-10): 100 µM; GI50 (BT-549): 100 µM

**Q.** With `CCC(NC(=O)Nc1nccs1)(C(F)(F)F)C(F)(F)F` as the compound, how does the growth at 100 µM (NCI-H460) read?
**A.** 6%

**Q.** What about the growth at 100 µM (MCF7) of the same compound?
**A.** 20%

**Q.** What about the growth at 100 µM (SF-268) of the same compound?
**A.** 40%

**Q.** And the GI50 (CCRF-CEM)?
**A.** 19.5 µM

**Q.** What about the GI50 (HOP-92) of the same compound?
**A.** 60.3 µM

**Q.** And the GI50 (NCI-H322M)?
**A.** > 100 µM

**Q.** And the GI50 (HCC 2998)?
**A.** 74.1 µM

**Q.** What about the GI50 (SF-295) of the same compound?
**A.** 52.5 µM

**Q.** And the GI50 (SNB-19)?
**A.** > 100 µM

**Q.** And the GI50 (LOX IMVI)?
**A.** 72.4 µM

**Q.** And the GI50 (SK-MEL-2)?
**A.** 20 µM

**Q.** And the GI50 (SK-OV-3)?
**A.** > 100 µM

**Q.** What about the GI50 (786-0) of the same compound?
**A.** > 100 µM

**Q.** What about the GI50 (ACHN) of the same compound?
**A.** 61.7 µM

**Q.** What about the GI50 (TK-10) of the same compound?
**A.** 31.6 µM

**Q.** And the GI50 (BT-549)?
**A.** 40.7 µM

**Q.** Which results are given for `CCC(NC(=O)Nc1nc2ccccc2s1)(C(F)(F)F)C(F)(F)F`?
**A.** growth at 100 µM (NCI-H460): -93%; growth at 100 µM (MCF7): -79%; growth at 100 µM (SF-268): -94%; GI50 (CCRF-CEM): 23.4 µM; GI50 (HOP-92): 19.1 µM; GI50 (NCI-H322M): 25.7 µM; GI50 (HCC 2998): 19.1 µM; GI50 (SF-295): 17 µM; GI50 (SNB-19): 20.9 µM; GI50 (LOX IMVI): 18.2 µM; GI50 (SK-MEL-2): 15.8 µM; GI50 (SK-OV-3): 17.8 µM; GI50 (786-0): 20 µM; GI50 (ACHN): 18.2 µM; GI50 (TK-10): 21.9 µM; GI50 (BT-549): 18.2 µM

**Q.** For `O=C(Nc1nccs1)NC(C(F)(F)F)C(F)(F)F`, which growth at 100 µM (NCI-H460) is on record?
**A.** 22%

**Q.** And the growth at 100 µM (MCF7)?
**A.** 35%

**Q.** And the growth at 100 µM (SF-268)?
**A.** 20%

**Q.** What about the GI50 (HL-60(TB)) of the same compound?
**A.** 72.4 µM

**Q.** And the GI50 (HOP-92)?
**A.** 38 µM

**Q.** And the GI50 (NCI-H322M)?
**A.** 87.1 µM

**Q.** And the GI50 (HCC 2998)?
**A.** 31.6 µM

**Q.** And the GI50 (SF-295)?
**A.** 43.7 µM

**Q.** And the GI50 (SNB-19)?
**A.** 49 µM

**Q.** What about the GI50 (LOX IMVI) of the same compound?
**A.** 58.9 µM

**Q.** What about the GI50 (SK-MEL-2) of the same compound?
**A.** 45.7 µM

**Q.** What about the GI50 (SK-OV-3) of the same compound?
**A.** > 100 µM

**Q.** And the GI50 (786-0)?
**A.** > 100 µM

**Q.** What about the GI50 (ACHN) of the same compound?
**A.** 55 µM

**Q.** What about the GI50 (TK-10) of the same compound?
**A.** 51.3 µM

**Q.** And the GI50 (BT-549)?
**A.** 46.8 µM

**Q.** For `CC(NC(=O)Nc1nc2ccccc2s1)(C(F)(F)F)C(F)(F)F`, which growth at 100 µM (NCI-H460) is on record?
**A.** 43%

**Q.** What about the growth at 100 µM (MCF7) of the same compound?
**A.** 62%

**Q.** And the growth at 100 µM (SF-268)?
**A.** 28%

**Q.** What about the GI50 (CCRF-CEM) of the same compound?
**A.** 27.5 µM

**Q.** What about the GI50 (HL-60(TB)) of the same compound?
**A.** 97.7 µM

**Q.** What about the GI50 [1] of the same compound?
**A.** 38.9 µM

**Q.** What about the GI50 (HOP-92) of the same compound?
**A.** 75.9 µM

**Q.** What about the GI50 (NCI-H322M) of the same compound?
**A.** 26.9 µM

**Q.** And the GI50 (HCC 2998)?
**A.** 38.9 µM

**Q.** What about the GI50 (SF-295) of the same compound?
**A.** 60.3 µM

**Q.** What about the GI50 (SNB-19) of the same compound?
**A.** 24.5 µM

**Q.** And the GI50 (LOX IMVI)?
**A.** 36.3 µM

**Q.** And the GI50 (SK-MEL-2)?
**A.** 30.2 µM

**Q.** What about the GI50 (SK-OV-3) of the same compound?
**A.** 52.5 µM

**Q.** What about the GI50 (786-0) of the same compound?
**A.** 20.4 µM

**Q.** What about the GI50 (ACHN) of the same compound?
**A.** 28.8 µM

**Q.** What about the GI50 (TK-10) of the same compound?
**A.** 49 µM

**Q.** And the GI50 (BT-549)?
**A.** > 100 µM
